b-catenin transl: beta-catenin nuclear translocation modulation; 190,000 compounds, 0.3% hits; HeLa beta-catenin nuclear translocation, immunofluorescence imaging; nuclear translocation activity, % at 5 µM;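 active = nuclear translocation activity above 50% at 5 µM, with a well cell count of 50 or more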;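 note: per-cell ratio of nuclear to cytoplasmic median beta-catenin stain intensity; plate controls were DMSO negative control for no effect and GSK-3 inhibitor IX positive control for full effect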
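Test system: HeLa cells, endogenous beta-catenin; Compound: single 5 µM dose plus 0.02–20 µM confirmation series; Times: compound exposure 24 h at 37°C; Signal: fluorescence imaging of beta-catenin antibody stain plus DAPI; Read-out: % activation, nuclear-to-cytoplasmic median beta-catenin signal ratio per cell.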
MT stabilizer: stabilizes microtubules in HeLa cells; % tubulin-high responders, % at 10 µM; HeLa tubulin immunostaining HCS, 24 h; share of cells brighter than vehicle mean+2SD; 200,000 compounds, 0.83% hits;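 active = plate Z-score above 3 for both tubulin-high and condensed-nucleus cell shares, with cell loss under 80%, at 10 µM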;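 note: anti alpha tubulin signal scored within the nucleus-defined area of each cell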
STAT3 blocker: reduces IL-6 driven STAT3 reporter signal; U3A cells, IL-6 STAT3-luciferase reporter, luminescence; host cell line lacks STAT1; inhibition, % at 5.5 µM; 190,000 compounds, 0.89% hits;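 active = inhibition above the mean inhibition across all screened compounds plus 3 SD, cut at about 44% in these data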;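 note: 0% = DMSO only wells and 100% = 100 µM nifuroxazide control wells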
STAT3 act: increases IL-6 driven STAT3 reporter signal; 190,000 compounds, 0.91% hits; activation (% of control), % at 5.6 µM; U3A cells, IL-6 STAT3-luciferase reporter, luminescence; 100% = signal with IL-6 EC80 alone;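 active = activation above the screen-wide mean of compound activation plus 3 SD, cut at about 130% in these data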;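 note: 0% = background luminescence of wells with medium and substrate only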
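system = STAT3-luciferase reporter U3A cells | reagent = IL-6 stimulus at 33 ng/mL final | timing = 1 h compound pre-exposure, 6 h IL-6 stimulation, 37 °C | measured by = luminescence | evaluation = % activation versus median of IL-6-stimulated wells | control set = IL-6-only wells as 100% reference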
STAT1 inh-1: reduces IFN-gamma driven STAT1 reporter signal. NIH 3T3 STAT1-luciferase reporter, luminescence. inhibition, % at 5.5 µM. 200,000 compounds, 0.35% hits. AID 920;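 active = inhibition above a set limit, the mean inhibition across all tested compounds plus 3 SD, cut at about 34% in these data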;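 note: 0% = IFN-gamma with DMSO and 100% = IFN-gamma with 300 µM nifuroxazide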
STAT1 inh-2: STAT1 inhibition, confirmation assay; shares compounds with STAT1 inh-1; NIH 3T3 STAT1-luciferase reporter, IFN-gamma, luminescence; inhibition, % at 5.5 µM; 200 compounds, 55% hits; AID 1263;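 active = triplicate mean inhibition exceeding the hit cutoff computed for the primary STAT1 screen, cut at about 35% in these data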;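 note: 0% = DMSO with IFN-gamma and 100% = 300 µM nifuroxazide with IFN-gamma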
NFkB inh: inhibits NF-kappaB, counter-screen to STAT1 inhibitors | HEK293T NF-kB luciferase reporter, TNF-alpha induced, luminescence | shares compounds with STAT1 inh-1 | 200 compounds, 30% hits | AID 1303 | inhibition, % at 5.7 µM;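 active = inhibition above the mean of solvent-only control wells plus 3 SD of those wells, cut at about 15% in these data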;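 note: 0% = DMSO with TNF-alpha and 100% = MG-132 control with TNF-alpha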
STAT3 inh 2: inhibits STAT3, counter-screen to STAT1 inhibitors; AID 1310; shares compounds with STAT1 inh-1; inhibition, % at 5.7 µM; 200 compounds, 20% hits; U3A cells, IL-6 STAT3 luciferase reporter, luminescence; cells lacking STAT1;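 active = inhibition above the mean of solvent-only control wells plus 3 SD, set per campaign, cut at about 25% in these data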;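 note: 0% = IL-6 plus DMSO and 100% = IL-6 plus nifuroxazide control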
Active calls of the source: *; · = no result given. An excerpt weighted towards active compounds, which were near 2.4% of everything screened.

SMILES	b-catenin transl	MT stabilizer	STAT3 blocker	STAT3 act	STAT1 inh-1	STAT1 inh-2	NFkB inh	STAT3 inh 2
O=C(c1ccco1)N1CCN(c2ccnc3cc(Cl)ccc23)CC1	1	3	11	98	35*	43*	24*	-8
COc1cc(C(=O)OCC(=O)Nc2sccc2C(N)=O)cc(OC)c1OC	6	5	28	80	42*	-4	0	6
Cc1cc(NC(=O)CCCS(=O)(=O)c2nc(-c3cccs3)cc(C(F)(F)F)n2)no1	-4	6	16	90	47*	48*	-5	3
Nc1ccc(-c2nc3c(Cl)cc(N)cc3[nH]2)cc1	·	7	26	79	41*	30	35*	28*
Cn1nnnc1Sc1ncnc2scc(-c3ccccc3)c12	2	11	-8	113	44*	49*	-7	-12
CCOC(=O)N1N=C(c2ccc(OC)cc2)CC1(O)C(F)(F)F (stereo unspecified)	0	3	13	90	-19	·	·	·
CCc1cc(C(c2ccc(F)cc2)N2CCOCC2)c(NC(=O)c2ccccc2)s1 (stereo unspecified)	0	3	2	102	4	·	·	·
CCOC(=O)c1cc2c(=O)n3ccccc3nc2n(Cc2ccco2)c1=NC(=O)c1ccc(OC)cc1OC	-1	6	23	83	60*	22	10	25*
c1ccc(NCC2OCc3ccccc3CO2)cc1	3	6	-3	100	-40	·	·	·
O=C(O)CSc1nnc(NC(=O)c2ccc3c(c2)OCO3)s1	0	1	21	91	38*	27	20*	17
COC(=O)C(C)Oc1ccc(-c2nccc(-c3cccs3)n2)cc1 (stereo unspecified)	0	1	4	101	-19	·	·	·
Clc1ccccc1N1CCN(c2ncnc3nc[nH]c23)CC1	-3	2	25	80	37*	-6	2	-9
Cn1nnnc1Sc1ncnc2scc(-c3ccc(F)cc3)c12	-3	12	0	102	38*	50*	-18	-12
COc1ccccc1NS(=O)(=O)c1cc(NC(=O)c2cccs2)ccc1N1CCOCC1	3	·	·	·	·	·	·	·
O=C(CN1CCCCC1)Nc1ccccc1Oc1ccccc1	0	·	·	·	·	·	·	·
O=C(COC(=O)CCC(=O)c1cccs1)NC1CC1	1	5	-5	103	3	·	·	·
Cc1cccc(N(Cc2ccccc2)C(=O)CCl)c1	0	4	37	72	35*	29	12	29*
O=C(NNC(=O)c1cccc(S(=O)(=O)N2CCc3ccccc32)c1)c1ccccc1	-1	3	18	91	35*	36*	5	20
Cc1c(C(=O)Nc2nc3ccccc3[nH]2)oc2ccc(Br)cc12	-4	3	12	86	-15	·	·	·
COC(=O)c1sccc1NC(=O)c1cccs1	0	·	·	·	·	·	·	·
COc1ccc(C(=O)CSc2nc3ncccc3[nH]2)cc1OC	-1	·	·	·	·	·	·	·
COc1cc2[nH]c(=S)nc(NC3CCCC3)c2cc1OC	-2	3	4	101	0	·	·	·
CCCn1nc(C(=O)OCC(=O)c2c(N)n(C)c(=O)n(C)c2=O)c2ccccc2c1=O	-4	2	14	92	49*	31	4	-2
CCN(CC)S(=O)(=O)c1ccc(N2CCOCC2)c(NC(=O)c2cc(-c3ccccn3)nc3ccccc23)c1	5	3	17	92	66*	46*	-3	19
COc1ccc(NC(=O)C2CCN(c3cc(-c4ccccc4)nc4ncnn34)CC2)cc1OC	-1	4	30	76	42*	53*	19*	36*
SMILES	b-catenin transl	MT stabilizer	STAT3 blocker	STAT3 act	STAT1 inh-1	STAT1 inh-2	NFkB inh	STAT3 inh 2
O=C(NC(=S)NC(c1ccccc1)c1ccncc1)c1ccccc1 (stereo unspecified)	-2	3	20	85	62*	57*	20*	10
CCOC(=O)C1CCN(CC(=O)Nc2c(C(=O)OC)[nH]c3ccc(Cl)cc23)CC1	·	1	40	70	37*	33	3	29*
CCOC(=O)CCS(=O)(=O)c1nc(-c2ccccc2)cc(C(F)(F)F)n1	-1	3	8	96	40*	45*	0	0
Cc1cc(C)c2nc(NC(=O)c3cc(C)on3)sc2c1	·	1	40	70	-3	·	·	·
CC1=NC(=O)C(N=Nc2ccccc2C(=O)O)N1c1ccccc1 (stereo unspecified)	0	1	0	103	65*	50*	16*	-8
COc1ccc(NC(=O)COC(=O)c2ccc(S(=O)(=O)N(C)c3ccccc3OC)cc2)cc1OC	-5	4	1	100	1	·	·	·
CCOC(=O)N1CCN(C(=O)/C=C/c2c(C)nn(-c3ccc(F)cc3)c2Cl)CC1	0	3	15	89	62*	40*	-4	12
CC(=O)Nc1nc2ccccc2n1Cc1ccccc1Cl	1	·	·	·	·	·	·	·
COc1ccc(N=Cc2c(O)c3ccccc3oc2=O)cc1	-2	5	-19	111	-44	·	·	·
Cc1sc(-c2ccncc2)nc1OC(=O)c1ccc(F)cc1F	-3	4	4	98	51*	27	10	7
O=C(Nc1nccs1)c1cc(-c2ccncc2)nc2ccccc12	3	5	-6	112	4	·	·	·
COC(=O)CCS(=O)(=O)c1nc(-c2ccccc2)cc(C(F)(F)F)n1	2	4	13	92	38*	42*	-14	4
CN(C)c1ccc(/C=C/c2ccc3ccccc3n2)cc1	-5	·	·	·	·	·	·	·
COc1ccc(C)cc1NC(=S)NNC(=O)c1c(Br)cnn1C	-2	2	9	98	-2	·	·	·
O=C(O)C(Cc1ccccc1)N=Cc1c(O)c2ccccc2oc1=O (stereo unspecified)	1	4	10	95	41*	19	-5	-24
CCOC(=O)N1CCC(N2C(=O)c3ccccc3C2Nc2cccnc2)CC1 (stereo unspecified)	-2	3	3	98	34*	28	5	6
O=C(NCC1CCCO1)c1ccc2nc(N3CCCCC3)sc2c1 (stereo unspecified)	0	4	-20	116	-31	·	·	·
C/C(=C\C(=O)c1ccc(Cl)s1)N(C)C	2	6	13	93	-13	·	·	·
Cc1cccc(C(=O)NC(=S)Nc2ccc(Cc3ccncc3)cc2)c1	-4	3	19	89	1	·	·	·
